Entries after “also recorded” stand apart in the source; their conditions may differ. Where two headings read alike, the source gives them in different places.
Assays:
Skp2-Cks1 interaction = Skp2-Cks1 interaction (Homo sapiens, UniProt P61024+Q13309); assay: AlphaScreen assay for Skp2-Cks1 interaction; format: binding
[1] = target: SCF^Skp2 (E3) ubiquitination of p27 (Homo sapiens, UniProt Q13309); assay: In vitro p27 ubiquitination assay; format: biochemical
Method in brief: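 Mouse p27 translated in rabbit reticulocyte lysate with [35S]-methionine and phosphorylated by recombinant CDK2–cyclin E. It was then mixed with 100 nM E1, 200 nM His-Cdc34, 100 nM SCFSkp2, 50 nM Cks1, 10 μM ubiquitin, 10 μM methylated ubiquitin, ATP regeneration system, 1 μM ubiquitin aldehyde and 1 μM MG132. Run 30 min, 30 °C; products read by SDS-PAGE/phosphorimager. Test compound 40 μM.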

[2] = system: mink lung epithelial cell line stably expressing GFP-p27; assay: GFP-p27 stabilization in mink lung epithelial cell line; format: cell-based; details: for endogenous p27 level: mink lung epithelial cell line; for stabilization of GFP-p27: mink lung epithelial cell line stably expressing GFP-p27
p210^bcr-abl = details: read-out: IC50 against p210^bcr-abl in vitro; cited from earlier work
K562 leukemia cell lines = details: read-out: GI50 against K562 leukemia cell lines; cited from earlier work
Cks1 (Homo sapiens) [3] = target: Cks1 (Homo sapiens) (UniProt P61024); details: cited from earlier work
Cks1 (Homo sapiens) [4] = target: Cks1 (Homo sapiens) (UniProt P61024); assay: ITC; details: cited from earlier work
[5] = read-out: Inhibition of Skp2-Cks1 IC50, AlphaScreen, GST-Skp2/Skp1 20 nM, Cks1 200 nM
[6] = read-out: p27 Ub IC50, in vitro p27 ubiquitination

Chain of Skp2 (Q13309 whole entry): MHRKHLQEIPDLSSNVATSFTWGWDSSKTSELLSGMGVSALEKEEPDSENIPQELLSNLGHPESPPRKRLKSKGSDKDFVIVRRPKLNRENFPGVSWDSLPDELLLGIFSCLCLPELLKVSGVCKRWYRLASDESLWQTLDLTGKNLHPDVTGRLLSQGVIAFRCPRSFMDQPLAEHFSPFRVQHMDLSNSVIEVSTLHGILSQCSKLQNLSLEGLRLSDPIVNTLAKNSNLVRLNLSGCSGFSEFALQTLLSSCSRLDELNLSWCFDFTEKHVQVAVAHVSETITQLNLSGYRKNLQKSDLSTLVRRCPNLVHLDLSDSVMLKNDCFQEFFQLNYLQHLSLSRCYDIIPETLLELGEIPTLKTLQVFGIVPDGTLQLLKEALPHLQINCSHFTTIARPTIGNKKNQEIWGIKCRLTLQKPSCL
Chain of Cks1 (Homo sapiens) (P61024 2-79): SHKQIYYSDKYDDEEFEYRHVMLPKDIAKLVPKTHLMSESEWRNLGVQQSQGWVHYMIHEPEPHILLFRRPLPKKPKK

| IC50 (Skp2-Cks1 interaction; [5]) [µM] | IC50 [1, 6] [µM] | Molecule | effect on Skp2-Cks1 interaction (in words) (Skp2-Cks1 interaction; AlphaScreen) | effect on p27 ubiquitination in vitro (in words) [1] | further results |
| --- | --- | --- | --- | --- | --- |
| 75.6 ± 6.8 | ~80 | COC(=O)c1ccc(CCc2cc(O)ccc2O)cc1 [NSC681152] | blocked the Skp2-Cks1 interaction at low μM concentrations | impeded p27 polyubiquitination in a dose-dependent manner; also recorded: inhibited p27 ubiquitination in vitro | endogenous p27 level [2]: increases only marginally; stabilization of GFP-p27 [2]: dose-dependent stabilization; IC50 (p210^bcr-abl): 2.64 µM; GI50 (K562 leukemia cell lines): 18.5 µM |
| 36 ± 6.2 | ~30 | O=C(OCC12CC3CC(CC(C3)C1)C2)c1ccc(NCc2cc(O)ccc2O)cc1 [Compound 857] | blocked the Skp2-Cks1 interaction at low μM concentrations |  | effect on p27 ubiquitination in vitro (in words) ([1]; listed as NSC689857): impeded p27 polyubiquitination in a dose-dependent manner; also recorded: inhibited p27 ubiquitination in vitro; endogenous p27 level [2]: increases only marginally; stabilization of GFP-p27 [2]: dose-dependent stabilization; IC50 (p210^bcr-abl): 12.6 µM; GI50 (K562 leukemia cell lines): 12.8 µM |
| 71 ± 4.4 | ~15 | CCCCC(=O)c1ccc(OC)c(C)c1 [Compound Q857] | blocked the Skp2-Cks1 interaction at low μM concentrations | inhibited p27 ubiquitination in vitro |  |
| 1090 ± 189 | > 300 | CCCCC(=O)c1ccc(OC)c(C)c1 [Compound A857] |  |  |  |

Continued, molecule first:

| Molecule | IC50 (Skp2-Cks1 interaction; [5]) [µM] | IC50 [1, 6] [µM] | effect on Skp2-Cks1 interaction (in words) (Skp2-Cks1 interaction; AlphaScreen) | effect on p27 ubiquitination in vitro (in words) [1] | further results |
| --- | --- | --- | --- | --- | --- |
| O=C1C=CC(=O)C=C1 [BQ, 1,4-benzoquinone, reference compound] |  |  | no effect | no effect | IC50 (Skp2-Cks1 interaction): 626 ± 65.7 µM; IC50 [1]: > 300 µM |
| CCCCC(=O)c1ccc(OC)c(C)c1 [Compound E857] | 8310 ± 1460 | > 300 |  |  |  |
| Cc1cc(O)ccc1O [MHQ, methylhydroquinone, reference compound] |  |  | no effect | no effect | IC50 (Skp2-Cks1 interaction): 434 ± 39.5 µM; IC50 [1]: > 300 µM |
| Skp2 (from UniProt Q13309) |  |  |  |  | Kd (Cks1 (Homo sapiens) [3]): 0.14 µM; Kd (Cks1 (Homo sapiens) [4]): 0.014 µM |

— PMC4168015 (Journal of biomolecular screening, 2013)
